# Assay results reported in ChEMBL document CHEMBL1129988, “4-substituted cubylcarbinylamines: a new class of mechanism-based monoamine oxidase B inactivators” (J Med Chem, 1997).
# B1: Amine oxidase [flavin-containing] B (Bos taurus) (protein)
# chain: MSSKCDVVVVGGGISGMAAAKLLHDSGLNVIVLEARDRVGGRTYTLRNQKVKYVDLGGSYVGPTQNHILRLSKELGLETYKVNEVERLIHHTKGKSYPFRGSFPSVWNPITYLDHNNLWRTMDDMGREIPSDAPWKAPLAEQWDLMTMKELLDKICWTESSKQLAILFVNLCVTAEIHEVSALWFLWYVKQCGGTTRIFSTSNGGQERKFVGGSGQVSERIMDLLGDRVKLERPVIHIDQTGENVLVETLNHELYEAKYVISAVPPVLGMKIHFNPPLPMMRNQLITRVPLGSVIKSIVYYKEPFWRNMDYCGSMIIEGEEAPVAYALDDTKPDGSYPAIIGFILAHKARKLARLTKEERLKKLCDLYAKVLGSQEALHPVHYEEKNWCEEQYSGGCYTSYFPPGIMTQYGRVLRQPVGRIYFAGTETATHWSGYMEGAVEAGERAAREILHAMGKIPEDEIWLPEPESVDVPAKPITTTFLQRHLPSVPGLLKLIGLTTIFSATALGFLAHKRGLLVRI
# What was measured:
# [1] = substrate: NCC12C3C4C1C1C2C3C41c1ccccc1; assay: (§1) Michaelis-Menten constant was determined against mitochondrial Monoamine oxidase B
# Summary of the method: (§2)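 K_m and k_cat against MAO B were obtained by measuring hydrogen peroxide formed over time with the amine as substrate.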
# [2] = substrate: NCC12C3C4C1C1C2C3C41C1CC1; assay: as §1; summary of the method: as §2
# [3] = substrate: NCC12C3C4C5C3C1C5C42; assay: as §1; summary of the method: as §2
protein,measurement,setting,value
B1,Km,[1],1010 µM
same,kcat,[1],3.47 s⁻¹
same,kcat/Km,[1],3500 M⁻¹ s⁻¹
same,Km,[2],1540 µM
same,kcat,[2],2.5 s⁻¹
same,kcat/Km,[2],1670 M⁻¹ s⁻¹
same,Km,[3],140 µM
same,kcat,[3],0.0833 s⁻¹
same,kcat/Km,[3],600 M⁻¹ s⁻¹
